The source made the active and inactive calls. No cut-off for these calls is given here.
Tests used:
MCF7 [1] = assay: Inhibition of cell migration in human MCF7 cells at 2 nM incubated for 24 hrs in presence of DMBA by inverted fluorescence microscopic method (reference value: 11.51%); assay type: functional; set-up: scale not given: the % may be the effect or the level left
MCF7 [2] = assay: Antitumor activity against human MCF7 cells xenografted in BALB/c nude mouse assessed as reduction in tumor microvessel density at 1 mg/kg, iv administered every 2 days and measured after 21 days by immunohistochemistry analysis; assay type: functional, organism-based; conditions: time 21.0 day
How it was run: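 Same subcutaneous MCF-7 nude-mouse xenografts dosed iv every 2 days for 21 days. Tumors then fixed, paraffin-embedded and sectioned. Apoptotic cells detected by TUNEL fluorescent staining with DNA counterstain; microvessel density measured by anti-CD31 immunohistochemistry.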

Cytochrome P450 1A1 = target: T1, Cytochrome P450 1A1 (Homo sapiens, UniProt P04798); assay: Inhibition of CYP1A1 signalling in human MCF7 cells assessed as reduction in CYP1A1 level incubated for 24 hrs by Western blot analysis; assay type: ADME, cell-based; conditions: mcf7, 24 h, at 1 to 4 nM, dose 1-4 nM
T1 sequence (P04798 whole entry): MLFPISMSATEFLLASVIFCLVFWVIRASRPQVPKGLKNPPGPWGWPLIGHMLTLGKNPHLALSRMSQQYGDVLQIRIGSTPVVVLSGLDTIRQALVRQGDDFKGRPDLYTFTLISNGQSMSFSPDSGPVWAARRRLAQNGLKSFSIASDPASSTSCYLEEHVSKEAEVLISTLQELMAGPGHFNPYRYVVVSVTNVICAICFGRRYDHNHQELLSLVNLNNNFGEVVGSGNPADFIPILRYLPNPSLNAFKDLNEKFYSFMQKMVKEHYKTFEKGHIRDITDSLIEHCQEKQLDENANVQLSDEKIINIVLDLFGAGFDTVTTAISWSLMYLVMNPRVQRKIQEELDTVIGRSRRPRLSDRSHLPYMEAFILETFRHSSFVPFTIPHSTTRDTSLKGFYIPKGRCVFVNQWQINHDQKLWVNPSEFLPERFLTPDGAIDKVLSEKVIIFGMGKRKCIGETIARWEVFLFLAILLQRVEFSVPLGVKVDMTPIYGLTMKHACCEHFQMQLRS
How it was run: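 MCF-7 cells seeded 4 × 10⁵ per well, grown 24 h, then exposed to DMSO or 1, 2, 4 nM for 24 h; BAY 2416964 served as AhR antagonist reference. Lysates adjusted to 3 mg/mL protein by BCA, resolved on 4−20% SDS-PAGE, immunoblotted; AhR and CYP1A1 bands normalized to GAPDH. Three independent runs.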

MCF7 [3] = assay: Antitumor activity against human MCF7 cells xenografted in BALB/c nude mouse assessed as decrease in tumor weight at 0.5 mg/kg, iv administered every 2 days for 21 days and measured every 2 days; assay type: functional; set-up: scale not given: the % may be the effect or the level left; conditions: time 21 day
How it was run: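 MCF-7 cells (6 × 10⁶) injected subcutaneously into right flank of BALB/c nude mice; after 7 days animals randomized, eight per group. Dosing iv every 2 days for 21 days, vehicle 10% DMSO/5% Tween 80/85% saline. Tumor size and body weight recorded every 2 days; tumors excised and weighed at sacrifice.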

MCF7 [4] = assay: Induction of apoptosis in human MCF7 cells assessed as decrease in of Bcl-2 protein expression at 1 to 4 nM; assay type: functional, cell-based; conditions: dose 1-4 nM
How it was run: (§1)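 MCF-7 seeded 4 × 10⁵ per well for 24 h, then DMSO or compound at 1, 2, 4 nM for 24 h. Lysates protein-normalized to 3 mg/mL by BCA, resolved on 4–20% SDS-PAGE and immunoblotted. Bands quantified relative to β-actin (cell-cycle proteins) or GAPDH (apoptosis proteins); n = 3.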

[5] = target: T2, Aryl hydrocarbon receptor (Homo sapiens, UniProt P35869); assay: Inhibition of AhR signalling in human MCF7 cells assessed as reduction in AhR level at 2 nM incubated for 24 hrs in presence of DMBA by Western blot analysis; assay type: cell-based; conditions: mcf7, 24 h, 0.002 µM
T2 sequence (P35869 whole entry): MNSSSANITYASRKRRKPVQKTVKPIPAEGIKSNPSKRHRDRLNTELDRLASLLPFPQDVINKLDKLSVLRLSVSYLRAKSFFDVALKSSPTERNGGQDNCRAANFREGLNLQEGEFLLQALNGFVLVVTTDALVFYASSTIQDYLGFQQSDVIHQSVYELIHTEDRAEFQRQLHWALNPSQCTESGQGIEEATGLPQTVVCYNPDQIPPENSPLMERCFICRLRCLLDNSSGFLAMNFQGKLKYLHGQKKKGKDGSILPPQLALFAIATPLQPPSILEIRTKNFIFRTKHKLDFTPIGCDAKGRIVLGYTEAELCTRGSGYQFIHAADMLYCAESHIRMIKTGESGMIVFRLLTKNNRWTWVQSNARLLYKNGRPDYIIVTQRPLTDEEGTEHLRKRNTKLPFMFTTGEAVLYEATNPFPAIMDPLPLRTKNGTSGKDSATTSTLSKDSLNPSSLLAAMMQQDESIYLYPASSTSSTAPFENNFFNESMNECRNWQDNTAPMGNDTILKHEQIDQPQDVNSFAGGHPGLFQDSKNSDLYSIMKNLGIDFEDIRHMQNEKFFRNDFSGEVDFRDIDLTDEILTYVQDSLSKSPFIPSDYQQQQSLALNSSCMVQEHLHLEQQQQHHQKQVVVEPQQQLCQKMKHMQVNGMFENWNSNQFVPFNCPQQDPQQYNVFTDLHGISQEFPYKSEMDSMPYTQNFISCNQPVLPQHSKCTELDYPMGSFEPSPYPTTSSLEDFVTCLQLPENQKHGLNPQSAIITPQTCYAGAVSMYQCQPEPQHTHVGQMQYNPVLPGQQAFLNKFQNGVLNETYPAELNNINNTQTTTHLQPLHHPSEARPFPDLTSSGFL
How it was run: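 MCF-7 treated with DMBA (400 nM), DMBA plus 2 nM, or 2 nM alone. AhR measured by Western blot relative to loading control; n = 3.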

Tubulin (Homo sapiens) = Tubulin (Homo sapiens) (UniProt P68371+Q9H4B7+P0DPH7+P68366+Q13509+Q71U36+P04350+Q3ZCM7+P07437+P68363+Q9BQE3+Q6PEY2+Q13885+Q9BVA1+Q9BUF5); assay: Induction of microtubule damage in human MCF7 cells at 0.5 nM incubated for 48 hrs by DAPI staining based immunofluorescence assay; assay type: cell-based
How it was run: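 Blocked with goat serum for 20 min, probed with anti-β-tubulin for 2 h, fluorescent secondary antibody and DAPI nuclear stain, imaged by laser confocal microscopy.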

MCF7 [6] = assay: Induction of apoptosis in human MCF7 cells assessed as viable cells at 0.5 nM measured after 24 hrs by Annexin V-FITC and PI staining based flow cytometry assay (reference value: 96.8%); assay type: functional; conditions: read-out: Activity
[7] = target: Tubulin beta (Homo sapiens) (UniProt P68371+Q9H4B7+Q13509+P04350+Q3ZCM7+P07437+Q13885+Q9BVA1+Q9BUF5+A6NNZ2); assay: Inhibition of beta-tubulin polymerization in human MCF7 cells assessed as inhibition of EBI-beta-tubulin adduct formation at 1 to 4 nM measured after 2 hrs by Western blot-based EBI competition assay; assay type: cell-based; conditions: dose 1-4 nM
MCF7 [8] = assay: Induction of apoptosis in human MCF7 cells assessed as increase in cleaved Caspase-9 protein expression at 1 to 4 nM; assay type: functional, cell-based; conditions: dose 1-4 nM; how it was run: as §1
MCF7 [9] = assay: Induction of mitochondrial membrane potential loss in human MCF7 cells at 1 nM measured after 24 hrs by JC-1 staining based flow cytometry analysis (reference value: 3.01%); assay type: functional

inhibition (INH) (Cytochrome P450 1A1): Dose-Dependent Effect | inhibition (INH) [5]: Active | inhibition [7]: Active
Structure (SMILES): Cc1nc(N(C)c2ccc3c(c2)cc(C)n3C)c2ccccc2n1
Activity (MCF7 [1]): 6.34% | Activity (MCF7 [2]): Active | Activity (MCF7 [3]): 73.2% | Activity (MCF7 [4]): Active | Activity (Tubulin (Homo sapiens)): inactive | viability at 0.0005 µM (MCF7 [6]): 95% | Activity (MCF7 [8]): Active | Activity (MCF7 [9]): 6.49%
